Calls of active or inactive are those of the source. The rule behind the calls is not given here.
Tests used:
Mus musculus [1] = species: Mus musculus; assay: (§1) Evaluated for drug-induced inhibition of exploratory activity in mouse; format: functional; set-up: concentration or dose not given beside the values
In short: (§2)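 Male Swiss-Webster mice (20–30 g) were acclimated for several days and tested in groups of three in an activity meter. Dosing was 10 mg/kg ip immediately before cage entry; controls got water on each test day. Counts from the 18 min starting at 6 min were summed as % reduction vs control. Three groups per compound; one-way ANOVA, Scheffé.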

Canis familiaris [2] = species: Canis familiaris; assay: Evaluated for inhibition of pressor response during carotid occlusion in dog; format: functional; details: Canis lupus familiaris
In short: (§3)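 Dogs (8–15 kg) under thiopental sodium 15 mg/kg iv, then barbital sodium 200 mg/kg. Pressor response to bilateral carotid occlusion was monitored at least 1 h per dose. Doses changed by 0.48 log interval once responses returned to control. At least five dogs per compound; value is the calculated amount giving 50% inhibition of the pressor response.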

Rattus norvegicus [3] = species: Rattus norvegicus; assay: Evaluated for induce circling behavior in the rat expressed as rotational behavior (turns/h); format: functional
In short: (§4)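 Used male Sprague-Dawley rats (200–300 g) with unilateral substantia nigra 6-hydroxydopamine lesions. A single 10 mg/kg sc dose was given to four rats at the start of a 1-h automatic recording. Turns/h were recorded with direction (ipsilateral or contralateral); a mean above 100 counted as substantial circling.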

Felis catus = species: Felis catus; assay: Evaluated for inhibition of pressor response during central sciatic nerve stimulation in cat; format: functional
In short: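 In cats under pentobarbital sodium 30 mg/kg intrathoracic, left femoral arterial pressure was recorded. The central stump of the sectioned right sciatic nerve was stimulated at 4 Hz, 5 ms, supramaximal voltage for 30 s (pressor 30–60 mmHg). Compounds were given iv, followed 1 h, doses stepped by 0.48 log unit; at least six cats. Value is the calculated amount giving 50% pressor inhibition.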

Mus musculus [4] = species: Mus musculus; assay: Evaluated for analgesic activity and increase in reaction time in mouse by hotplate assay; format: functional; set-up: unit not given beside the values
In short: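 Male Swiss-Webster mice (20–30 g) got 10 mg/kg ip 10 min before a single exposure to a 55 ± 0.5 °C hot plate. End point was jumping or paw licking. Ten mice per drug, plus 10 saline controls each test day; also run after naloxone 5 mg/kg ip pretreatment. Mean latency (s) ± SEM; grouped Student's t test vs control.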

Canis familiaris [5] = species: Canis familiaris; assay: Evaluated for inhibition of pressor response during carotid occlusion in dog; IA = inactive; format: functional, organism-based; details: Canis lupus familiaris; in short: as §3
Mus musculus [6] = species: Mus musculus; assay: as §1; format: functional; in short: as §2
Canis familiaris [7] = assay: Evaluated for inhibition of pressor response during carotid occlusion in dog at 0.5 mg/kg; IA = inactive; format: functional, organism-based; set-up: dose 0.5 mg/kg; details: Canis lupus familiaris
Canis familiaris [8] = species: Canis familiaris; assay: Evaluated for inhibition of pressor response during carotid occlusion in dog.; format: functional; details: Canis lupus familiaris; in short: as §3
Rattus norvegicus [9] = species: Rattus norvegicus; assay: Evaluated for induce circling behavior in the rat expressed as rotational behavior (turns/h); IA = inactive; format: functional, organism-based; in short: as §4
Canis familiaris [10] = species: Canis familiaris; assay: Evaluated for inhibition of pressor response during carotid occlusion in dog at 0.5; IA = inactive; format: functional, organism-based; details: Canis lupus familiaris

Compound | Reduction (Mus musculus [1]) [%] | Activity (Rattus norvegicus [3]) [turns hr-1] | Activity (Mus musculus [4]) | further results
CCCN(CCC)C1CCc2ccccc2C1.Cl (configuration not stated) | 76.5 | 734 | 29.2 | ED50 (Canis familiaris [2]): 0.22 µmol/kg; ED50 (Felis catus): 0.09 µmol/kg
CN(C)C1CCc2ccccc2C1.Cl (configuration not stated) | 88.1 | 53 | 24.2 | ED50 (Canis familiaris [5]): inactive; ED50 (Felis catus): 0.16 µmol/kg
CNC1CCc2ccccc2C1.Cl (configuration not stated) |  | 263 | 16 | Reduction (Mus musculus [6]): 70.2%
Cl.NC1CCc2ccccc2C1 (configuration not stated) | 55.1 | 104 | 25.6 | 
CCCCNC1CCc2ccccc2C1.Cl (configuration not stated) |  | 7 | 17.6 | Reduction (Mus musculus [6]): 20.7%
CCCNC1CCc2ccccc2C1.Cl (configuration not stated) | 79 | 804 | 18.9 | ED50 (Canis familiaris [2]): 3.38 µmol/kg; ED50 (Felis catus): 0.9 µmol/kg
CCNC1Cc2ccccc2C1.Cl | 73.6 | 17 | 22.1 | 
CCCCN(CCCC)C1Cc2ccccc2C1.Cl | 8.4 | 2 | 11.7 | 
CC(C)N(C)C1Cc2ccccc2C1.Cl | 64 | 15 | 29.4 | 
CCN(CC)C1CCc2ccccc2C1.Cl (configuration not stated) | 73.4 | 501 | 33.5 | ED50 (Felis catus): 0.35 µmol/kg
Br.CCCCN(CCCC)C1CCc2ccccc2C1 (configuration not stated) | 0.8 | 4 | 12 | 
CC(C)NC1CCCc2ccccc2C1 (configuration not stated) |  |  |  | ED50 (Canis familiaris [7]): inactive
CCNC1CCc2ccccc2C1.Cl (configuration not stated) | 76.4 | 508 | 29.6 | ED50 (Canis familiaris [8]): 0.52 µmol/kg; ED50 (Felis catus): 2.3 µmol/kg
CC(C)NC1CCc2ccccc2C1.Cl (configuration not stated) |  |  | 27 | 
CCCNC1Cc2ccccc2C1.Cl | 21.9 | 6 | 15 | 
CC(C)NC1Cc2ccccc2C1.Cl | 2.8 | 25 | 17.8 | 
Cl.NC1Cc2ccccc2C1 | 76 | 27 | 35.8 | 
CCCN(CCC)C1CCCc2ccccc2C1 (configuration not stated) |  |  |  | Activity (Rattus norvegicus [9]): inactive
CN(C)C1Cc2ccccc2C1.Cl |  | 23 |  | 
CNC1Cc2ccccc2C1.Cl | 80.3 | 6 | 28.6 | 
CCCCNC1Cc2ccccc2C1.Cl | 7.1 | 3 | 17.7 | 
CC(C)N(C)C1CCc2ccccc2C1.Cl (configuration not stated) | 79.7 | 16 | 20.6 | 
NC1CCCc2ccccc2C1 (configuration not stated) |  |  |  | Activity (Rattus norvegicus [9]): inactive
CCCN(CCC)C1Cc2ccccc2C1.Cl | 64 | 289 | 22 | ED50 (Felis catus): 0.25 µmol/kg
CN(C)C1CCCc2ccccc2C1 (configuration not stated) |  |  |  | ED50 (Canis familiaris [10]): inactive
CCN(CC)C1Cc2ccccc2C1.Cl | 50.6 | 304 | 33.9 | ED50 (Felis catus): 1.14 µmol/kg
